Bioassay records from PubChem.
Most compounds without a hit are left out; they make up all but 1.1% or so of the library.
NR2E3 ag-1: NR2E3 (human) agonism; 320,000 tested, 0.12% active; inhibition of corepressor binding, % at 4.78 µM; GST-NR2E3/biotin-RetCOR TR-FRET, 1536-well; Q9Y5X4;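 active = percent inhibition above the cutoff of mean plus 3 SD of all tested compounds, set per screening campaign, cut at about 20% in these data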;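 also: 0% = DMSO wells and 100% = biotin wells as full block of FRET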
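System: GST-tagged NR2E3 plus biotinylated RetCOR corepressor; Buffer or medium: pH 7.5 Tris-based buffer; Probe or stimulus: RetCOR corepressor, biotinylated, 7 nM; Doses: compound at 4.8 µM, single dose; Schedule: 5 h incubation at 4 °C; Technique: time-resolved FRET; Evaluation: percent inhibition of TR-FRET ratio; Replication: one well per compound, singlicate testing.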
core dimer inh: HCV core protein dimerization inhibition; TR-FRET GST/Flag-core106 dimerization, 1536-well; inhibition, % at 5 µM; 300,000 tested, 0.33% active;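 active = inhibition above the mean of all tested compounds plus 3 SD, set per screening campaign, cut at about 45% in these data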
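Assay system: GST-tagged and Flag-tagged HCV core protein residues 1-106 / Times: compound-protein-antibody incubation 4 h at 22.5 °C / Signal: time-resolved FRET, ex 340 nm, em 617 and 671 nm / Evaluation: % inhibition based on acceptor/donor emission ratio / Benchmarks: wells lacking GST-core106 and wells with excess unlabelled core106 / Repeats: singlicate, one well per compound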
DAGLB inh: blocks human DAGLB lipase activity; HEK293T DAGLB membrane lysate, EnzChek fluorogenic substrate; inhibition, % at 5.17 µM; 340,000 tested, 0.059% active; AID 504411; in the data active = inhibition above about 34%;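 also: 0% = enzyme with vehicle and 100% = wells lacking enzyme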
Target sequence (Q8NCG7 whole entry, looked up): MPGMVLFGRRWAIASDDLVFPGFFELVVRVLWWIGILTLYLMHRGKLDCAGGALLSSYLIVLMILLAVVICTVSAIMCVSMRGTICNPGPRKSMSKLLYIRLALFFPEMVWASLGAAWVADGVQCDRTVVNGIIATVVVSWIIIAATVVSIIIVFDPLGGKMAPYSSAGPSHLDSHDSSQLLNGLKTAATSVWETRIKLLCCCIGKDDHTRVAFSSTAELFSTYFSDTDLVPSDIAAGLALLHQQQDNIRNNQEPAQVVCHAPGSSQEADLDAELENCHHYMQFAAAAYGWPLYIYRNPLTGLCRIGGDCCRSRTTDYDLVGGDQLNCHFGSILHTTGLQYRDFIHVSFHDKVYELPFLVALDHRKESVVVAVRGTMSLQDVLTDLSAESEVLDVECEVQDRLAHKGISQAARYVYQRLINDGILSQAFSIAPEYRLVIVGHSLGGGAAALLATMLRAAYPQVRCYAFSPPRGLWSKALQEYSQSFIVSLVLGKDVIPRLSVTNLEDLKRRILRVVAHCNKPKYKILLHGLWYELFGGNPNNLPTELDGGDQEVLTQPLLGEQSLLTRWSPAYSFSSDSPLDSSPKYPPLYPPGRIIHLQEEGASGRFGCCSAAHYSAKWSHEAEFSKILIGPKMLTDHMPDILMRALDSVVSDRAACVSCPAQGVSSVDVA
NR2E3 ag-2: agonists of human NR2E3 nuclear receptor. 360,000 tested, 0.35% active. Q9Y5X4. CHO-S Gal4-NCOR/VP16-NR2E3 two-hybrid, luciferase. inhibition of corepressor binding, % at 3.98 µM;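 active = inhibition above the mean of all tested compounds plus 3 SD, cut at about 70% in these data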;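 also: 0% = DMSO with NR2E3 transfected cells and 100% = cells lacking NR2E3 construct; higher means lower luciferase signal from less NR2E3 corepressor binding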
Vif inh: HIV Vif inhibition | 340,000 tested, 0.35% active | HEK293T cells, Vif self-association by quenched fluorescence, imaging, 24 h | inhibition, % at 7.49 µM; in the data active = inhibition above about 50%, passing the limit was not always enough
MT1-MMP act inh: MT1-MMP (human) activation inhibition. P50281. HT1080 RFP-PRO-GFP cells, GFP/RFP ratio fluorescence, overnight; percent of plate control window, DMSO zero. GFP/RFP ratio change, % at 20 µM. 360,000 tested, 0.061% active. AID 651647;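 active = GFP/RFP ratio change of at least 30% with cell ATP level not reduced by more than half and red fluorescence within 50% of control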
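Assay system: HT1080 cells carrying an RFP-PRO-GFP reporter | Dosing: Single dose of 20 µM compound, 1% DMSO final | Incubation: Cells overnight before dosing, compound overnight, 37 °C, 5% CO2 | Evaluation: GFP/RFP fluorescence ratio | Control set: DMSO and RFP-L50D-GFP cell wells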
NR2E3 ag conf: confirmation of human NR2E3 agonists; CHO-S mammalian two-hybrid NR2E3-NCOR, luciferase luminescence; 2,300 tested, 51% active; inhibition, % at 3.98 µM; shares compounds with NR2E3 ag-2; AID 624378;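 active = average inhibition above a cutoff equal to the mean inhibition of all tested compounds plus one SD, cut at about 70% in these data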;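 also: 0% = DMSO in NR2E3 cells and 100% = DMSO in cells lacking NR2E3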
VP16 counter: GAL4-VP16 reporter inhibition in NR2E3 agonist counterscreen; shares compounds with NR2E3 ag-2; CHO-S GAL4-VP16 luciferase reporter, luminescence; inhibition, % at 3.98 µM; 2,300 tested, 29% active;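 active = mean inhibition above a cutoff equal to the average over all tested compounds plus one standard deviation, cut at about 70% in these data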;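 also: luciferase from a UAS reporter driven by GAL4-VP16 transactivation; 0% = DMSO with VP16-transfected cells and 100% = DMSO with cells lacking VP16; higher means less reporter light so more repression of VP16 activity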
* hit, by the source's call; . = no result shown.

SMILES	NR2E3 ag-1	core dimer inh	DAGLB inh	NR2E3 ag-2	Vif inh	MT1-MMP act inh	NR2E3 ag conf	VP16 counter
COc1cccc(C)c1NC1=NCCO1	.	.	-3.7	-1.9	3.0	4.2	.	.
C[C@H]1CCC[C@H](O)CCCCCc2cc(O)cc(O)c2C(=O)O1	-2.1	-3.1	3.0	-7.8	17.0	-4.3	.	.
NC(Cc1ccc(Cl)cc1)c1csc(Nc2ncccn2)n1 (stereo not given)	.	.	.	58.1	-5.4	-15.7	51.4	27.7
CC1CCOC(=O)C=CC=CC(=O)OC2CC3OC4C5OC5(C)C(O)CC4(COC(=O)C1O)C2(C)C31CO1 (stereo not given)	.	.	-0.2	102.4*	-12.1	-39.7	99.0*	98.9*
COc1cccc(C(c2nnnn2C2CCCCC2)N2CCC3(CC2)C(=O)NCN3c2ccccc2)c1OC (stereo not given)	.	.	.	-25.8	2.4	7.8	.	.
CC1(O)CCN2C(=O)CCc3cccc1c32 (stereo not given)	1.9	.	0.3	-9.6	11.3	-12.7	.	.
CCOC(=O)[C@]12Cc3cc(C)ccc3[C@H]1N(C1CCCCC1)C(=O)c1ccccc12	.	.	.	37.5	.	-31.8	.	.
C=C1C(=O)O[C@H]2[C@H]1[C@H](OC(=O)CC(=O)O[C@@H]1C[C@@H](C)[C@@H]3C=CC(=O)[C@@]3(C)[C@H]3OC(=O)C(=C)[C@H]13)C[C@@H](C)[C@H]1C=CC(=O)[C@]12C	-0.1	14.6	-0.9	78.1*	-1.6	9.8	88.9*	73.2*
COC1CC2C=C(C)C=CC=CC(=O)NC(c3ccccc3)CC=CCCC(O)CC(=O)C2=C1O (stereo not given)	.	.	.	102.7*	-11.8	-2.5	98.5*	95.4*
C[C@]12CC[C@@H](O)CC1=CCC1C2CC[C@@]2(C)C1C[C@@H](F)[C@H]2O (stereo not given in full)	.	.	-2.2	-43.4	2.5	-1.6	.	.
COc1ccc(-n2nnnc2C(CCc2ccccc2)N2CCC3(CC2)C(=O)NCN3c2ccccc2)cc1 (stereo not given)	.	.	.	-14.1	-1.5	-8.4	.	.
C=C1C(=O)O[C@H]2C[C@@H](C)[C@@H]3C=CC(=O)[C@@]3(C)C[C@H]12	-5.1	12.5	.	.	.	.	.	.
CC(=O)O[C@H]1C[C@@H]2OC3C=C(C)CCC3(C)[C@@]1(C)[C@@]21CO1 (stereo not given in full)	.	.	-5.4	101.2*	-7.7	-49.0	98.4*	97.3*
CCC(C)(O)C(=O)OC1C(=O)OC2CC3C(C)=CC(O)C(O)C3(C)C3C4(O)OCC23C1C(C)C4O (stereo not given)	.	.	.	2.4	-33.1	-49.7	.	.
COC12c3ccccc3-c3ccccc3C1C(C(=O)O)C2C(=O)O (stereo not given)	.	.	.	2.0	7.8	1.3	.	.
CCC(c1nnnn1-c1ccc2c(c1)OCCO2)N1CCC2(CC1)C(=O)NCN2c1ccccc1 (stereo not given)	.	.	.	-9.1	-11.2	1.1	.	.
CC(C)(C)c1ccc(CSc2cnn(C(C)(C)C)c(=O)c2Cl)cc1	-1.9	-0.8	-8.6	107.3*	-9.3	-7.3	99.6*	93.3*
O=c1[nH]c2ccccc2n1C1CCN(C(CCc2ccccc2)c2nnnn2C2CCCCC2)CC1 (stereo not given)	.	.	.	-4.2	-6.4	-27.6	.	.
CCOC(=O)c1cnc(SCc2ccc(Cl)c(Cl)c2)nc1N1CC1	.	.	-2.5	-16.8	-18.3	27.7	.	.
CC1CCC/C=C/C2CC(O)CC2C(O)/C=C/C(=O)O1 (stereo not given)	2.2	-4.2	-3.1	83.2*	.	4.1	98.6*	55.8
CCOC(=O)[C@]12Cc3cc(Cl)ccc3[C@H]1N(C1CCCCC1)C(=O)c1cc(OC)ccc12	.	.	.	99.5*	.	-54.5	99.0*	78.2*
COc1ccc(-n2nnnc2C(c2cccs2)N2CCC3(CC2)C(=O)NCN3c2ccccc2)cc1 (stereo not given)	.	.	.	-8.6	0.2	-1.6	.	.
C/C(=N\N1CCCCCC1)c1c(O)n(-c2ccc(Cl)cc2)c(=O)[nH]c1=O	1.9	3.1	-2.7	12.0	8.2	-0.1	.	.
CC(=O)OC1CC2OC3C=C(C)CCC3(C)C1(C)C21CO1 (stereo not given)	.	.	.	101.5*	-55.7	-37.1	99.5*	97.8*
C=C1C(=O)O[C@@H]2C[C@@H](C)[C@@H]3C=CC(=O)[C@@]3(C)[C@@H](OC(=O)CC(=O)O[C@H]3[C@@H]4C(=C)C(=O)O[C@@H]4C[C@@H](C)[C@@H]4C=CC(=O)[C@]43C)[C@H]12	2.0	20.6	1.6	96.0*	.	-5.4	100.5*	96.8*
SMILES	NR2E3 ag-1	core dimer inh	DAGLB inh	NR2E3 ag-2	Vif inh	MT1-MMP act inh	NR2E3 ag conf	VP16 counter
CC(C)(O)/C=C/C(=O)C(C)(O)C1C(O)CC2(C)C3CC=C4C(C=C(O)C(=O)C4(C)C)C3(C)C(=O)CC12C (stereo not given)	.	.	5.8	78.5*	-4.4	-39.5	46.8	57.2
CC(O)C1C=CC=CC(=O)OC2CC3OC4C5OC5(C)C(O)CC4(COC(=O)C(O)C(C)CCO1)C2(C)C31CO1 (stereo not given)	.	.	0.5	91.7*	2.7	-44.3	94.2*	65.9
CC1=CC2OC3CC4OC(=O)C=CC=CC(C(C)O)OCC(O)C5(C)OC5C(=O)OCC2(CC1O)C4(C)C31CO1 (stereo not given)	.	.	-4.0	101.8*	-6.7	-46.4	97.8*	98.4*
CC1=CC2OC3CC4OC(=O)C=CC=CC(=O)OCCC(C)C(O)C(=O)OCC2(CC1)C4(C)C31CO1 (stereo not given)	.	.	0.7	103.2*	10.9	-45.2	100.6*	100.3*
C=C1C(=O)OC2C1CCC(C)C1(O)C=CC(=O)C21C (stereo not given)	.	.	-2.1	33.2	21.9	-6.8	.	.
C=C1C(=O)OC2CC(C)C3C=CC(=O)C3(C)C(O)C12 (stereo not given)	.	.	1.8	92.3*	-4.8	-10.8	99.4*	41.3
C=C1C(=O)O[C@@H]2C[C@@H](C)[C@@H]3C4OC4C(=O)[C@@]3(C)[C@@H](O)[C@H]12 (stereo not given in full)	-3.8	-7.4	-5.7	76.6*	41.0*	9.8	-10.8	2.4
COc1ccc(CC2C(=O)NC(C)C(=O)N(C)C3C(=O)N(C)C(Cc4ccc(O)c(c4)Oc4ccc(cc4)C3O)C(=O)NC(C)C(=O)NC(C)C(=O)N2C)cc1 (stereo not given)	.	.	-0.9	102.4*	-6.8	-39.2	100.0*	99.5*
